Calls of active or inactive are those of the source. The rule behind the calls is not given here.
Columns and labels:
[1] = system: 4T1; test: Inhibition of mouse 4T1 cells adhesion to gelatinous matrix protein-coated surface after 60 mins by ELISA; format: functional, cell-based; details: for IC50: 4T1, 1 h
[2] = system: MCF7; test: Inhibition of human MCF7 cells adhesion to gelatinous matrix protein-coated surface after 60 mins by ELISA; format: functional, cell-based
Procedure, shortened: (§1)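 Wells coated with 12% (v/v) Matrigel for 1 h at 37°C, washed with 0.1% BSA RPMI, then blocked 60 min with 0.5% BSA RPMI. Cells pretreated with agents for 60 min at 37°C, then seeded at 2 × 10^4/well and allowed to adhere 30 min. Washed, formalin fixed, crystal violet stained, solubilized in 2% SDS, absorbance at 570 nm. Ratios compare IC50 values across cell lines.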

[3] = system: 4T1; test: Cytotoxicity against mouse 4T1 cells after 24 hrs by MTT assay; format: cell-based; details: for IC50: Mus musculus, 4T1, 24 h; for Activity: mouse, 4t1, 24 h
Procedure, shortened: (§2)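 MTT viability, six replicates. Cells seeded at 6000 per well in 10% FBS RPMI 1640 for 24 h, then exposed to agents at the indicated concentrations in 2% FBS RPMI 1640. DMSO-matched vehicle controls. MTT at 0.5 mg/ml in 10% FBS medium for 2 h at 37°C. Formazan dissolved in DMSO, A570 read.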

[4] = system: 4T1; test: Inhibition of mouse 4T1 cells metastasis at 5 uM after 30 mins by Boyden chamber assay; format: functional, cell-based
Procedure, shortened: (§3)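 Transwell migration (12-μm pore). 5 × 10^4 cells in 0.2% FBS RPMI with agent in the upper insert for 30 min at 37°C, then moved to a well with 10% FBS RPMI for 24 h. Crystal violet stained. Migrated and non-migrated cells eluted with methanol separately, A570 read. % migration computed after background subtraction, expressed relative to vehicle (100%).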

[5] = Cytotoxicity against human MCF10A cells after 24 hrs by MTT assay; format: cell-based, MCF-10A; details: for IC50: Homo sapiens, MCF-10A; for Activity: human, mcf-10a; procedure, shortened: as §2
[6] = target: Focal adhesion kinase 1 (Mus musculus) (UniProt P34152); test: Induction of FAK degradation in mouse 4T1 cells at 5 uM after 1 hr by Western blotting; format: cell-based
Sequence of Focal adhesion kinase 1 (Mus musculus) (P34152 whole entry): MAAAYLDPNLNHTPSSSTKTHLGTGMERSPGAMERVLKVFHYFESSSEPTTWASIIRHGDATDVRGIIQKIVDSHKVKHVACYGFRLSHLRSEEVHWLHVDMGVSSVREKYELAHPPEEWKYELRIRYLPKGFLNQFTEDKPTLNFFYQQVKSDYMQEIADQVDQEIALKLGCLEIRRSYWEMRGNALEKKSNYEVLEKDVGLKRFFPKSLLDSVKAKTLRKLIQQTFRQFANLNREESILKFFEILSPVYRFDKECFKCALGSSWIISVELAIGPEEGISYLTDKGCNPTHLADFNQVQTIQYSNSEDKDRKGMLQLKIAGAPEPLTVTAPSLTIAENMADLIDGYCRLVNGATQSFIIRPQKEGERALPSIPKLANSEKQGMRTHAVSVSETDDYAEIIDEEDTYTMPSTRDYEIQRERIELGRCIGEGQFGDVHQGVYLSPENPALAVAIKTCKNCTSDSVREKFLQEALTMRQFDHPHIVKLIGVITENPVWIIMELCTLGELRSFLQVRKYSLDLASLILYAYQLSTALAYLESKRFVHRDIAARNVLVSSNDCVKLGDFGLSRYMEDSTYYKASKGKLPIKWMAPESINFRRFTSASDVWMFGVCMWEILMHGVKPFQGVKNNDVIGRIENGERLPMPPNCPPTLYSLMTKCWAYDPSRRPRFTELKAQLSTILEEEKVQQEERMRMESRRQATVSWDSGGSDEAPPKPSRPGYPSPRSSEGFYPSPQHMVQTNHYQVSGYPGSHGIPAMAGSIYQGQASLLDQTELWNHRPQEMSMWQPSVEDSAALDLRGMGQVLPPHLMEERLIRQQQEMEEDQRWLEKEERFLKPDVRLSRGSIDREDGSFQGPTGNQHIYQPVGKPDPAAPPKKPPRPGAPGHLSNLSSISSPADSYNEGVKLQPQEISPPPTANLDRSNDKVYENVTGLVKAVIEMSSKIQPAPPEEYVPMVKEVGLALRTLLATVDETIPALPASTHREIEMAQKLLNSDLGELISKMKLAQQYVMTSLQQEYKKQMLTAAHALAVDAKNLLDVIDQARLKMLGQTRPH

[7] = system: SK-BR-3; test: Inhibition of human SK-BR-3 cells adhesion to gelatinous matrix protein-coated surface after 60 mins by ELISA; format: functional, cell-based; procedure, shortened: as §1
[8] = system: 4T1; test: Inhibition of mouse 4T1 cells adhesion to vitronectin at 0.5 to => 1 uM after 60 mins by ELISA; format: functional, cell-based
Procedure, shortened: (§4)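 Wells coated 1 h at 37°C with 2 μg/ml vitronectin or 10 μg/ml collagen IV, fibronectin or laminin. Washed with 0.1% BSA RPMI, blocked 60 min with 0.5% BSA RPMI. 4T1 cells pretreated with agents for 60 min at 37°C, then 2 × 10^4 cells/well allowed to adhere 30 min. Nonadherent cells washed off. Formalin fixed, 0.5% crystal violet stained, dissolved in 2% SDS, A570 read.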

[9] = system: SK-BR-3; test: Ratio of IC50 for inhibition of human SK-BR-3 cells adhesion to gelatinous matrix protein-coated surface to IC50 for mouse 4T1 cells adhesion to gelatinous matrix protein-coated surface; format: functional; procedure, shortened: as §1
[10] = system: 4T1; test: Inhibition of mouse 4T1 cells adhesion to collagen 4 at after 60 mins by ELISA; format: functional, cell-based; procedure, shortened: as §4
[11] = system: MCF7; test: Ratio of IC50 for inhibition of human MCF7 cells adhesion to gelatinous matrix protein-coated surface to IC50 for mouse 4T1 cells adhesion to gelatinous matrix protein-coated surface; format: functional; procedure, shortened: as §1
[12] = system: 4T1; test: Effect on actin cytoskeletal structure in mouse 4T1 cells assessed as rapid dissolution of actin stress fibers at 5 uM after 4 hrs by immunocytochemistry; format: functional, cell-based
[13] = system: 4T1; test: Inhibition of mouse 4T1 cells adhesion to vitronectin at after 60 mins by ELISA; format: functional, cell-based; procedure, shortened: as §4
[14] = system: 4T1; test: Inhibition of mouse 4T1 cells adhesion to laminin at 0.5 to => 1 uM after 60 mins by ELISA; format: functional, cell-based; procedure, shortened: as §4
[15] = system: 4T1; test: Effect on actin cytoskeletal structure in mouse 4T1 cells assessed as rapid dissolution of F-actin fiber-associated reduction in fluorescent intensity at 5 uM after 4 hrs by immunocytochemistry relative to DMSO; format: functional; set-up: scale not given: the % may be the effect or the level left
[16] = system: 4T1; test: Effect on actin cytoskeletal structure in mouse 4T1 cells assessed as increase in accumulation of small vesicles surrounding nucleus and endoplasmic reticulum at 5 uM after 4 hrs by immunocytochemistry relative to DMSO; format: functional, cell-based
[17] = system: 4T1; test: Inhibition of mouse 4T1 cells adhesion to fibronectin at 0.5 to => 1 uM after 60 mins by ELISA; format: functional, cell-based; procedure, shortened: as §4
[18] = target: Focal adhesion kinase 1 (Mus musculus) (UniProt P34152); test: Induction of FAK degradation in mouse 4T1 cells at 5 uM after 1 hr by Western blotting
[19] = system: 4T1; test: Inhibition of mouse 4T1 cells adhesion to fibronectin at after 60 mins by ELISA; format: functional, cell-based; procedure, shortened: as §4
[20] = system: 4T1; test: Effect on actin cytoskeletal structure in mouse 4T1 cells assessed as rapid loss of F-actin fiber-associated detachment from neighbouring cells at 5 uM after 4 hrs by immunocytochemistry; format: functional, cell-based
[21] = system: 4T1; test: Effect on actin cytoskeletal structure in mouse 4T1 cells assessed as impairment of lamellipodia formation at 5 uM after 4 hrs by immunocytochemistry; format: functional, cell-based
[22] = system: 4T1; test: Inhibition of mouse 4T1 cells adhesion to collagen 4 at 0.5 to => 1 uM after 60 mins by ELISA; format: functional, cell-based; procedure, shortened: as §4
[23] = system: 4T1; test: Inhibition of mouse 4T1 cells adhesion to laminin at after 60 mins by ELISA; format: functional, cell-based; procedure, shortened: as §4
[24] = system: 4T1; test: Effect on actin cytoskeletal structure in mouse 4T1 cells assessed as rapid dissolution of actin stress fibers at 50 uM after 4 hrs by immunocytochemistry; format: functional, cell-based
[25] = system: 4T1; test: Inhibition of mouse 4T1 cells adhesion to collagen 4 at 5 to 100 uM after 60 mins by ELISA; format: functional, cell-based; procedure, shortened: as §4
[26] = system: 4T1; test: Inhibition of mouse 4T1 cells adhesion to laminin at 5 to 100 uM after 60 mins by ELISA; format: functional, cell-based; procedure, shortened: as §4
[27] = system: 4T1; test: Effect on actin cytoskeletal structure in mouse 4T1 cells assessed as rapid loss of F-actin fiber-associated detachment from neighbouring cells at 10 uM after 4 hrs by immunocytochemistry; format: functional, cell-based
[28] = system: MCF7; test: Inhibition of human MCF7 cells adhesion to gelatinous matrix protein-coated surface at 100 uM after 60 mins by ELISA; format: functional, cell-based; procedure, shortened: as §1
[29] = system: 4T1; test: Inhibition of mouse 4T1 cells adhesion to vitronectin at 5 to 100 uM after 60 mins by ELISA; format: functional, cell-based; procedure, shortened: as §4
[30] = system: 4T1; test: Inhibition of mouse 4T1 cells metastasis at 50 uM after 30 mins by Boyden chamber assay; format: functional, cell-based; procedure, shortened: as §3
[31] = system: 4T1; test: Inhibition of mouse 4T1 cells adhesion to fibronectin at 5 to 100 uM after 60 mins by ELISA; format: functional, cell-based; procedure, shortened: as §4
[32] = system: SK-BR-3; test: Inhibition of human SK-BR-3 cells adhesion to gelatinous matrix protein-coated surface at 100 uM after 60 mins by ELISA; format: functional, cell-based; procedure, shortened: as §1
[33] = system: 4T1; test: Inhibition of mouse 4T1 cells adhesion to gelatinous matrix protein-coated surface at 10 uM after 60 mins by ELISA; format: functional; details: 4T1, 1 h
[34] = system: 4T1; test: Effect on actin cytoskeletal structure in mouse 4T1 cells assessed as rapid dissolution of F-actin fiber-associated reduction in fluorescent intensity at 10 uM after 4 hrs by immunocytochemistry relative to DMSO; format: functional; set-up: scale not given: the % may be the effect or the level left
[35] = system: 4T1; test: Effect on actin cytoskeletal structure in mouse 4T1 cells assessed as increase in accumulation of small vesicles surrounding nucleus and endoplasmic reticulum at 10 uM after 4 hrs by immunocytochemistry relative to DMSO; format: functional, cell-based
[36] = system: 4T1; test: Effect on actin cytoskeletal structure in mouse 4T1 cells assessed as rapid dissolution of actin stress fibers at 10 uM after 4 hrs by immunocytochemistry; format: functional, cell-based
[37] = system: 4T1; test: Effect on actin cytoskeletal structure in mouse 4T1 cells assessed as impairment of lamellipodia formation at 10 uM after 4 hrs by immunocytochemistry; format: functional, cell-based

| Compound | inhibition [1] | IC50 [1] | inhibition [2] | IC50 [3] | Activity [3] | inhibition [4] | IC50 [5] | Activity [5] | Activity [6] | inhibition [7] | further results |
| --- | --- | --- | --- | --- | --- | --- | --- | --- | --- | --- | --- |
| Cc1c(C)c2c(c(C)c1OC(=O)CCC(=O)O)CC[C@](C)(/C=C/CC(C)CCCC(C)C)O2 (stereo partly drawn) | Dose-dependent effect | 1300 nM | Dose-dependent effect | > 10000 nM | Dose-dependent effect | Active | 23000 nM | Dose-dependent effect | Active | Dose-dependent effect |  |
| Cc1c(C)c2c(c(C)c1OCC(=O)O)CC[C@](C)(/C=C/CC(C)CCCC(C)C)O2 (stereo partly drawn) | Dose-dependent effect | 600 nM | Dose-dependent effect | > 10000 nM | Dose-dependent effect | Active | 23000 nM | Dose-dependent effect |  | Dose-dependent effect | inhibition [8]: Active; Ratio IC50 [9]: 3.3; inhibition [10]: Dose-dependent effect; Ratio IC50 [11]: 3.3; IC50 ([2]; MCF7, 1 h): 2000 nM; Activity [12]: Active; inhibition [13]: Dose-dependent effect; inhibition [14]: Active; Activity [15]: 84%; Activity [16]: Active; inhibition [17]: Active; Activity [18]: Active; IC50 ([7]; SK-BR-3, 1 h): 2000 nM; inhibition [19]: Dose-dependent effect; Activity [20]: Active; Activity [21]: Active; inhibition [22]: Active; inhibition [23]: Dose-dependent effect |
| Cc1c(C)c2c(c(C)c1OC(=O)CCC(=O)O)CC[C@@](C)(CCC[C@H](C)CCC[C@H](C)CCCC(C)C)O2 [(+)-ALPHA-TOCOPHERYL SUCCINATE] | Dose-dependent effect | 10000 nM |  |  |  |  |  |  | inactive | Dose-dependent effect | Activity [24]: inactive; inhibition [25]: Active; inhibition [26]: Active; Activity [27]: inactive; inhibition [28]: inactive; inhibition [29]: Active; inhibition [30]: inactive; inhibition [31]: Active; inhibition [32]: inactive; inhibition at 10 µM [33]: 50% |
| Cc1c(C)c2c(c(C)c1OC(=O)CCC(=O)O)CC[C@](C)(CCCC(C)CCCC(C)C)O2 (stereo partly drawn) | Dose-dependent effect | 2500 nM | Dose-dependent effect | > 10000 nM | Dose-dependent effect | inactive |  | Dose-dependent effect | inactive | Dose-dependent effect |  |
| Cc1c(C)c2c(c(C)c1OCC(=O)O)CC[C@](C)(CCCC(C)CCCC(C)C)O2 (stereo partly drawn) | Dose-dependent effect | 2000 nM | Dose-dependent effect | > 10000 nM | Dose-dependent effect | Active |  | Dose-dependent effect | Active | Dose-dependent effect | Activity [34]: 70%; Activity [35]: Active; Activity [36]: Active; Activity [37]: Active |

From ChEMBL document CHEMBL1156017, “alpha-Tocopheryl succinate as a scaffold to develop potent inhibitors of breast cancer cell adhesion” (J Med Chem, 2009)
